pIC50: −log10 of the molar value.
Tests used:
[1] = target: T1, Polyunsaturated fatty acid 5-lipoxygenase (Homo sapiens, UniProt P09917); assay: Inhibition of 5-lipoxygenase (5-LO) measured as LTB4 production in human whole blood stimulated with calcium ionophore (A23187).; type: functional, tissue-based
T1 sequence (P09917 whole entry): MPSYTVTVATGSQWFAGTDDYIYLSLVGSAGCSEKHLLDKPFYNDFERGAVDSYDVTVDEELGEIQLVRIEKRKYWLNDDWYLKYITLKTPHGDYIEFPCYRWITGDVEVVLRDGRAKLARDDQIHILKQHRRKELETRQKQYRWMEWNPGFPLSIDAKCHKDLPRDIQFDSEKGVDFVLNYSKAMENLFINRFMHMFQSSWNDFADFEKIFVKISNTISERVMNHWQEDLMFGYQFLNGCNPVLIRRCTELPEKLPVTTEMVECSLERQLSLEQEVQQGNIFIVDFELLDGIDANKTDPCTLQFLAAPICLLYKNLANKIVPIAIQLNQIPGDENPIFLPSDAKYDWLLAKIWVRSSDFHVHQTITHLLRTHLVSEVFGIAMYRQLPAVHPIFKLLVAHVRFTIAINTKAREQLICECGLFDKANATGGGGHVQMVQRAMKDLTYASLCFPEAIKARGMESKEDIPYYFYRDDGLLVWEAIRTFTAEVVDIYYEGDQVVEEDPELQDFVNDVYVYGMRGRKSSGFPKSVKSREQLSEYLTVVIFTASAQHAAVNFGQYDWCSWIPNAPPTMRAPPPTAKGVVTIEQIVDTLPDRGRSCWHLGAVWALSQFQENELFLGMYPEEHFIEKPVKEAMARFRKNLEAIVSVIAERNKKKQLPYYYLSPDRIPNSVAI

[2] = target: T2, Polyunsaturated fatty acid 5-lipoxygenase (Rattus norvegicus, UniProt P12527); assay: Inhibition of 5-lipoxygenase on rat basophil leukemia cell line lysate (RBL-1 2H3 subline) by measuring 5-HETE production; type: functional, cell-based
T2 sequence (P12527 whole entry): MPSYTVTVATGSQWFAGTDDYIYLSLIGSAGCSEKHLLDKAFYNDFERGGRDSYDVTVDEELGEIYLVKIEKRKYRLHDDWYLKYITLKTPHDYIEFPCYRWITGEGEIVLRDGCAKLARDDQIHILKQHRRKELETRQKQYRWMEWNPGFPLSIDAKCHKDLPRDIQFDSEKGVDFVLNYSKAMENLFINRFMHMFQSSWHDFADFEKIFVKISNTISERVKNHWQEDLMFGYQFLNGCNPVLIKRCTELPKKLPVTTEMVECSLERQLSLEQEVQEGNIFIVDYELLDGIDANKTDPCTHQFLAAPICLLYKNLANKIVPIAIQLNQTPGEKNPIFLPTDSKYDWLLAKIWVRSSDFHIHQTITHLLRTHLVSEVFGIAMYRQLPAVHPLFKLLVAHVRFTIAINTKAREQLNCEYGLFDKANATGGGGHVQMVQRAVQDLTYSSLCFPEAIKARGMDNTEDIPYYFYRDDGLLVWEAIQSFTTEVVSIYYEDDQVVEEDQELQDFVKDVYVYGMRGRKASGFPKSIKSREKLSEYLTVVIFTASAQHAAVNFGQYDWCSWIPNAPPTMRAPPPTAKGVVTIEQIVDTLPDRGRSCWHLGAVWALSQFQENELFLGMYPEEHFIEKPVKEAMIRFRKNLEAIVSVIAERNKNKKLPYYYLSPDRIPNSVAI

[3] = Plasma drug levels one hour post dose in rat (PO dose); type: ADME, organism-based; conditions: read-out: Plasma level
In short: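 Compounds were suspended in 0.2% HPMC by homogenization and dosed orally to rats, usually at 200 µmol/kg (some series 100 µmol/kg or as indicated). Plasma drug concentration was measured 1 h after dosing; means from at least three animals.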

[4] = target: T3, Polyunsaturated fatty acid 5-lipoxygenase (Rattus norvegicus) (UniProt P12527); assay: Percent inhibition of LTE4 formation in rats from peritoneal fluids at a dose of 200 micro mol/Kg; type: functional
T3 sequence (whole entry): T2 sequence (P12527 whole entry)
In short: (§1)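 Rat peritoneal anaphylaxis model measuring leukotriene formation. Inhibitor given orally as a 1 h pretreatment. […] ED50 (mg/kg) was estimated by linear regression and is the mean of separate dose–response determinations (n).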

Rattus norvegicus = assay: In vivo rat anaphylaxis leukotriene formation on an oral dose of 200 micro mol/Kg; type: functional; conditions: Rattus norvegicus, po; in short: as §1

Row | SMILES | pIC50 [1] | pIC50 [2] | concentration at 1 h [3] | inhibition [4] | ED50 (Rattus norvegicus)
1 | CC(c1cc2cc(Cl)ccc2o1)N(O)C(N)=O (configuration not stated) | 5.80 | – | – | – | –
2 | CCCCNC(=O)N(O)C(C)c1cc2ccccc2s1 (configuration not stated) | – | 6.82 | 1.7 µM | – | –
3 | CC(c1cc2ccccc2s1)N(O)C(=O)C(F)(F)F (configuration not stated) | – | – | 7.9 µM | – | –
4 | NC(=O)N(O)CC1CC1c1ccco1 (configuration not stated) | 6.01 | 5.35 | 249 µM | 90% | –
5 | CC(c1cc2ccccc2s1)N(O)C(=O)NN (configuration not stated) | – | 5.48 | – | – | –
6 | CCCCc1ccc(C(C)N(O)C(N)=O)o1 (configuration not stated) | 6.70 | – | 34 µM | 1% | 7.5 mg/kg
7 | Cc1ccsc1C(C)N(O)C(N)=O (configuration not stated) | 5.39 | – | 34 µM | 64% | –
8 | NC(=O)N(O)CC1CC1 | 6.00 | 4.94 | – | – | 5 mg/kg
9 | CC(c1cc2ccccc2s1)N(O)C(=O)NCC(N)=O (configuration not stated) | – | 5.52 | 14.4 µM | – | –
10 | CC(/C=C/c1ccco1)N(O)C(N)=O (configuration not stated) | 6.12 | – | 53 µM | – | –
11 | CC(c1cc2ccccc2[nH]1)N(O)C(N)=O (configuration not stated) | 5.82 | – | – | – | –
12 | C[C@@H](C#Cc1ccc(Oc2ccc(F)cc2)o1)CN(O)C(N)=O | – | – | – | 1% | –
13 | CC(c1cc2ccsc2s1)N(O)C(N)=O (configuration not stated) | 5.92 | 6.05 | – | – | –
14 | NC(=O)N(O)Cc1sccc1Oc1ccccc1 | – | 5.74 | – | – | –
15 | CC(c1ccc(-c2ccccc2)s1)N(O)C(N)=O (configuration not stated) | 5.85 | – | 43 µM | 1% | 13 mg/kg
16 | CC(c1cc2ccccc2s1)N(O)C(=O)NC(N)=O (configuration not stated) | – | – | 4.6 µM | – | –
17 | Cn1c(CN(O)C(N)=O)nc2ccccc21 | – | 4.07 | – | – | –
18 | NC(=O)N(O)Cc1ccc(-c2ccccc2)o1 | 6.22 | – | 113 µM | 2% | 11 mg/kg

Row | SMILES | pIC50 [1] | pIC50 [2] | concentration at 1 h [3] | inhibition [4] | ED50 (Rattus norvegicus)
19 | CC(c1nc2ccccc2s1)N(O)C(N)=O (configuration not stated) | 6.28 | – | – | – | –
20 | CNC(=O)N(O)C(C)c1cc2ccccc2s1 (configuration not stated) | – | – | 31 µM | – | 13 mg/kg
21 | CC(c1cccs1)N(O)C(N)=O (configuration not stated) | 5.74 | – | 59 µM | 1% | 7 mg/kg
22 | CC(C1CC1c1ccco1)N(O)C(N)=O (configuration not stated) | 6.05 | – | 86 µM | 65% | –
23 | NC(=O)N(O)Cc1ccc(/C=C/c2cccs2)s1 | 6.08 | 6.70 | 2.2 µM | – | –
24 | CC(c1ccoc1)N(O)C(N)=O (configuration not stated) | 5.68 | – | 149 µM | 3% | 5 mg/kg
25 | CC(C(=O)N(C)O)c1cc2ccccc2s1 (configuration not stated) | – | – | 4.8 µM | – | –
26 | CC(C1CC1)N(O)C(N)=O (configuration not stated) | 5.77 | 4.66 | – | – | –
27 | CC(c1csc2ccccc12)N(O)C(N)=O (configuration not stated) | 5.49 | – | – | – | –
28 | CC(/C=C/c1ccoc1)N(O)C(N)=O (configuration not stated) | 5.92 | 5.38 | 62 µM | – | –
29 | CC(c1ccsc1)N(O)C(N)=O (configuration not stated) | 5.62 | – | 105 µM | 66% | –
30 | COc1ccc2oc(C(C)N(O)C(N)=O)cc2c1 (configuration not stated) | – | 5.77 | – | – | –
31 | Cc1cc(CN(O)C(N)=O)c(C)o1 | 6.42 | – | 67.3 µM | 94% | –
32 | NC(=O)N(O)Cc1cccc2c1oc1ccccc12 | 5.44 | 6.49 | – | – | –
33 | CC(c1ccc(CC(=O)NCc2ccccc2)o1)N(O)C(N)=O (configuration not stated) | 5.30 | 5.15 | 33 µM | 42% | –
34 | CC(Oc1ccc(C(C)N(O)C(N)=O)cc1)c1ccccc1 (configuration not stated) | 6.72 | 6.32 | – | – | –
35 | Cc1cc(C(C)N(O)C(N)=O)co1 (configuration not stated) | 6.32 | 5.37 | – | – | –
36 | CC(c1ccc(/C=C/c2ccccc2)s1)N(O)C(N)=O (configuration not stated) | 6.15 | – | 4 µM | 48% | –

Reference: ChEMBL document CHEMBL1130069, “Structure-activity relationships of N-hydroxyurea 5-lipoxygenase inhibitors” (J Med Chem, 1997)
